Tests used:
[1] = target: T1, C-C chemokine receptor type 4 (Homo sapiens, UniProt P51679); test: Displacement of [125I]TARC from CCR4 expressed in human CEM cell line; assay type: cell-based, CCRF-CEM
T1 sequence (P51679 whole entry): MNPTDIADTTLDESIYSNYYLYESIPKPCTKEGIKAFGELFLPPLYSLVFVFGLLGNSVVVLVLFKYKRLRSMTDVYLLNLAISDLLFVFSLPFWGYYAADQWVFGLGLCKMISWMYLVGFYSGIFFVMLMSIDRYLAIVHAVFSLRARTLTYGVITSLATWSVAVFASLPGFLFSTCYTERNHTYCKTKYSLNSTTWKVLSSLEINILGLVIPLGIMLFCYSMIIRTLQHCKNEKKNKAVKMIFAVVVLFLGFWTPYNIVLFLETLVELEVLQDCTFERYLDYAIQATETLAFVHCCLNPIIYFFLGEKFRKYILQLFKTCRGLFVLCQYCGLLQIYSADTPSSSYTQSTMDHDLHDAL
Procedure, shortened: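 CEM cells at 5 · 10^6/mL in RPMI-1640 with 0.5% BSA, incubated with compound (diluted in DMSO) and [125I]TARC diluted to 100 pM in buffer, 2 h at room temperature. Bound ligand collected by filtration through GF/B filters and counted by scintillation. Values are means of three experiments (standard deviation ±30%).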

[2] = Clearance in rat at 0.5 mg/kg, iv; assay type: ADME, organism-based; design: dose 0.5 mg/kg, route intravenous; settings: in vivo
[3] = Oral bioavailability in rat at 2 mg/kg, po; assay type: ADME, organism-based; settings: in vivo
Procedure, shortened: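 Rats dosed by oral gavage at 2 mg/kg; oral bioavailability determined.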

[4] = target: T1, C-C chemokine receptor type 4; test: Displacement of [125I]MDC from CCR4 expressed in human CEM cell line; assay type: cell-based, CCRF-CEM
[5] = Terminal half life in rat at 0.5 mg/kg, iv; assay type: ADME, organism-based; design: dose 0.5 mg/kg, route intravenous; settings: in vivo

Structure (SMILES): Cc1cccc(Nc2cc(CN(Cc3ccccc3C(F)(F)F)CC3CCCCC3)no2)c1C
- IC50 [1]: 12100 nM

Structure (SMILES): CC(C)c1csc(Cc2cccc3ccccc23)n1
- IC50 [1]: > 25000 nM

Structure (SMILES): Cc1cccc(Nc2cc(CN(Cc3ccccc3C(F)(F)F)CC3CCCCC3)nn2C)c1C
- IC50 [1]: 370 nM

Structure (SMILES): Cc1csc(N(C)c2cccc3ccccc23)n1
- IC50 [1]: > 25000 nM

Structure (SMILES): CCNCc1csc(Nc2cccc3ccccc23)n1
- IC50 [1]: 1000 nM

Structure (SMILES): CC(C)(C)c1csc(Nc2cccc3cnccc23)n1
- IC50 [1]: 1500 nM

Structure (SMILES): CC(C)c1csc(Nc2cccc3ccccc23)n1
- IC50 [1]: 170 nM

Structure (SMILES): CCN(CC)Cc1csc(Nc2cccc3ccccc23)n1
- IC50 [1]: 800 nM

Structure (SMILES): CC(C)(C)c1csc(Nc2cccc3[nH]ccc23)n1
- IC50 [1]: 490 nM

Structure (SMILES): Cc1csc(Nc2cccc3ccccc23)n1
- clearance [2]: 70 mL/min/kg
- bioavailability [3]: 2%
- IC50 [4]: 3000 nM
- half-life [5]: 0.4 h
- IC50 [1]: 1700 nM

Structure (SMILES): FC(F)(F)c1ccccc1CN(Cc1csc(Nc2cccc3ccccc23)n1)CC1CCCCC1
- IC50 [1]: 14 nM

Structure (SMILES): c1ccc2c(Nc3nc(CN(CC4CCCCC4)CC4CCCCC4)cs3)cccc2c1
- clearance [2]: 17.8 mL/min/kg
- bioavailability [3]: 63%
- IC50 [4]: 31 nM
- half-life [5]: 3.6 h
- IC50 [1]: 18 nM

Structure (SMILES): CC(C)CN(Cc1csc(Nc2cccc3ccccc23)n1)CC(C)C
- IC50 [1]: 45 nM

Structure (SMILES): Cc1cccc(Nc2nc(C(C)(C)C)cs2)c1
- IC50 [1]: 2000 nM

Structure (SMILES): CC(C)(C)c1csc(Nc2cccc3ncccc23)n1
- IC50 [1]: 300 nM

Structure (SMILES): Cc1cccc(Nc2cc(CN(Cc3ccccc3C(F)(F)F)CC3CCCCC3)n[nH]2)c1C
- IC50 [1]: > 25000 nM

Structure (SMILES): CCn1ccc2c(Nc3nc(C(C)(C)C)cs3)cccc21
- IC50 [1]: 210 nM

Structure (SMILES): CC(C)(C)Cc1csc(Nc2cccc3ccccc23)n1
- IC50 [1]: 220 nM

Structure (SMILES): CC(C)c1ccccc1Nc1nc(C(C)(C)C)cs1
- IC50 [1]: 440 nM

Structure (SMILES): Cc1cccc(Nc2cccc(CN(Cc3ccccc3C(F)(F)F)CC3CCCCC3)n2)c1C
- IC50 [1]: 340 nM

Structure (SMILES): CC(C)(C)c1ccnc(Nc2cccc3ccccc23)n1
- IC50 [1]: > 25000 nM

Structure (SMILES): CC(C)(C)c1csc(Nc2cccc3cccnc23)n1
- IC50 [1]: > 25000 nM

Structure (SMILES): Cn1ccc2c(Nc3nc(C(C)(C)C)cs3)cccc21
- IC50 [1]: 37 nM

Structure (SMILES): CC(C)(C)c1csc(Nc2cccc3ccccc23)n1
- IC50 [1]: 80 nM

Structure (SMILES): CC(C)(C)c1coc(Nc2cccc3ccccc23)n1
- IC50 [1]: 80 nM

Structure (SMILES): NCc1csc(Nc2cccc3ccccc23)n1
- IC50 [1]: > 25000 nM

Structure (SMILES): CC(C)(C)c1csc(Nc2ccccc2)n1
- IC50 [1]: 4500 nM

Structure (SMILES): CC(C)(C)c1ccc(-c2csc(Nc3cccc4ccccc34)n2)cc1
- IC50 [1]: 900 nM

Structure (SMILES): c1ccc(-c2csc(Nc3cccc4ccccc34)n2)cc1
- IC50 [1]: 5500 nM

Structure (SMILES): Cc1ccccc1Nc1nc(C(C)(C)C)cs1
- IC50 [1]: 900 nM

Structure (SMILES): Cc1cccc(Nc2nc(C(C)(C)C)cs2)c1C
- IC50 [1]: 260 nM

Structure (SMILES): CC(C)(C)c1csc(Nc2cccc3c2CCCC3)n1
- IC50 [1]: 210 nM

From ChEMBL document CHEMBL1147007, “Optimization of 2-aminothiazole derivatives as CCR4 antagonists” (Bioorg Med Chem Lett, 2006)
